Measured values reported in ChEMBL document CHEMBL1926538, “3,5-Disubstituted-thiazolidine-2,4-dione analogs as anticancer agents: design, synthesis and biological characterization” (Eur J Med Chem, 2012).
The source made the active and inactive calls. The calls are words filed in the database; no cut-off is given here.

Assays:
U-937 [1] = experiment: Growth inhibition of human U937 cells after 24 hrs by MTS assay; type: functional, cell-based; conditions: U-937, 24 h
In short: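 Cells in RPMI 1640 with 10% heat-inactivated FBS, seeded 2 × 10⁴ cells/well and exposed 24 h. MTS reagent added, then 1 h further incubation at 37 °C, 5% CO₂. Formazan absorbance read at 490 nm. Viability expressed as percentage of untreated controls.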

[2] = biological target: RAF proto-oncogene serine/threonine-protein kinase (Homo sapiens) (UniProt P04049); experiment: Inhibition of raf-mediated ERK phosphorylation in human U937 cells at 0.3 to 30 uM after 1 hr by Western blot analysis; type: cell-based; conditions: U-937
Chain of RAF proto-oncogene serine/threonine-protein kinase (Homo sapiens) (P04049 whole entry): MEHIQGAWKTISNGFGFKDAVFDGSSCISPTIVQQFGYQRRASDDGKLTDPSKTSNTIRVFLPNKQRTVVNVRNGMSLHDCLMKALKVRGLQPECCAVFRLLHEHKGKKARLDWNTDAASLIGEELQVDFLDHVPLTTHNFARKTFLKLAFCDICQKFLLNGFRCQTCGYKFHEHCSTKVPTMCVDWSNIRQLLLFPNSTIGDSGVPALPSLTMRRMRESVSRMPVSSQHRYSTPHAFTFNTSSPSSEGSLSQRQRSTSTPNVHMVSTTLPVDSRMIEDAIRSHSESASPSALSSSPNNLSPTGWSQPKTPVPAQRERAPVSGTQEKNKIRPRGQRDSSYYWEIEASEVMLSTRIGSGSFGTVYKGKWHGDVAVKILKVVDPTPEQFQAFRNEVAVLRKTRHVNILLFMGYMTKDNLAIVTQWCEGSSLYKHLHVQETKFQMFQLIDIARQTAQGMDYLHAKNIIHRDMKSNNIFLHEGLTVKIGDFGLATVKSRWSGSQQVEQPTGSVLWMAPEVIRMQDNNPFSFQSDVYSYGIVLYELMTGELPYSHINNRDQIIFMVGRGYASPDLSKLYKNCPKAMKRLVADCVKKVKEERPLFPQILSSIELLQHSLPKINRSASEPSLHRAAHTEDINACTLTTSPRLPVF
In short: (§1)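 Cells in RPMI 1640 with 10% heat-inactivated FBS, 37 °C, 5% CO2; treated in growing medium (DU145 24 h; U937 1 h at 5 × 10⁵/mL). Lysed by sonication in SDS sample buffer with protease inhibitors plus 1 mM orthovanadate and pyrophosphate, boiled 5 min. Blots blocked in 5% milk, primary antibodies 1:1000 overnight at 4 °C, HRP secondary 1:2000, chemiluminescence; α-tubulin loading control.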

U-937 [3] = experiment: Inhibition of PI3K-mediated Akt phosphorylation in human U937 cells at 0.3 to 30 uM after 1 hr by Western blot analysis; type: cell-based
[4] = biological target: RAF proto-oncogene serine/threonine-protein kinase (Homo sapiens) (UniProt P04049); experiment: Inhibition of raf-mediated MEK phosphorylation in human U937 cells at 0.3 to 30 uM after 1 hr by Western blot analysis; type: cell-based; conditions: U-937; in short: as §1
U-937 [5] = experiment: Growth inhibition of human U937 cells at 320 uM after 72 hrs by MTS assay; type: functional, cell-based
In short: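 U937 cells exposed 72 h, with or without AICA 320 µM, then MTS added. Absorbance read at 490 nm, expressed as percentage of untreated controls. Data are mean percentage viability, n = 6, error bars SEM.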

U-937 [6] = experiment: Cell cycle arrest in human U937 cells assessed as decrease in S-phase population after 24 hrs by propidium iodide staining-based flow cytometric analysis in presence of MEK inhibitor PD184352; type: functional
In short: (§2)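 Cells cultured in RPMI 1640 with 10% FBS and treated 24 h at the indicated concentrations. Stained with propidium iodide for 4 h at 4 °C in the dark. Flow cytometry gave the percentage of cells in G₀/G₁, S, G₂/M and sub-G₁ phases.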

U-937 [7] = experiment: Cell cycle arrest in human U937 cells assessed as accumulation at G2/M-phase after 24 hrs by propidium iodide staining-based flow cytometric analysis in presence of MEK inhibitor PD184352; type: functional; in short: as §2

| SMILES | IC50 (U-937 [1]) | further results |
| --- | --- | --- |
| NCCN1C(=O)SC(CCCc2ccccc2)C1=O (racemic) | > 30 µM | inhibition [2]: inactive; inhibition (U-937 [3]): inactive; inhibition [4]: inactive |
| NC(=O)c1[nH]cnc1N |  | growth inhibition (GI) (U-937 [5]): inactive |
| CS(=O)(=O)Nc1ccc(CC/C=C2\SC(=O)N(CCN)C2=O)cc1 | > 30 µM |  |
| O=C(NOCC1CC1)c1ccc(F)c(F)c1Nc1ccc(I)cc1Cl |  | Activity (U-937 [6]): Active; Activity (U-937 [7]): Active |
| CC/C=C1\SC(=O)N(CCN)C1=O | > 30 µM |  |
| NCCN1C(=O)S/C(=C\CCc2ccc([N+](=O)[O-])cc2)C1=O | > 30 µM |  |
| O=C1S/C(=C\CCc2ccccc2)C(=O)N1CCN1CCOCC1 | > 30 µM |  |
| NCCN1C(=O)S/C(=C\CCc2cccnc2)C1=O | > 30 µM |  |
| O=C(O)CN1C(=O)S/C(=C\CCc2ccccc2)C1=O | > 30 µM |  |
| NCCN1C(=O)c2ccc(Cc3ccccc3)cc2C1=O | > 30 µM |  |
| NCCN1C(=O)S/C(=C\CCc2ccc(S(N)(=O)=O)cc2)C1=O | > 30 µM |  |

Further compounds by falling IC50 (U-937 [1]), results first:

| IC50 (U-937 [1]) | SMILES | further results |
| --- | --- | --- |
| 29.5 µM | NCCN1C(=O)S/C(=C\CCc2c[nH]c3ccccc23)C1=O |  |
| 27.7 µM | NCCN1C(=O)S/C(=C\CCc2ccc3[nH]ccc3c2)C1=O |  |
| 24.4 µM | NCCN1C(=O)S/C(=C\CCc2cccc([N+](=O)[O-])c2)C1=O |  |
| 21.2 µM | NCCN1C(=O)S/C(=C\CCc2ccc(Cl)cc2)C1=O |  |
| 14.1 µM | NCCN1C(=O)S/C(=C\CCC2CC2)C1=O |  |
| 11.3 µM | CCOc1ccccc1CC/C=C1\SC(=O)N(CCN)C1=O |  |
| 11.3 µM | O=C1S/C(=C\CCc2ccccc2)C(=O)N1CCO |  |
| 10.4 µM | NCCN1C(=O)S/C(=C\CCc2ccccc2)C1=O | inhibition [2]: inactive; inhibition (U-937 [3]): inactive; inhibition [4]: inactive |
| 10 µM | CCOc1cccc(CC/C=C2\SC(=O)N(CCN)C2=O)c1 |  |
| 9.6 µM | CCOc1ccc(CC/C=C2\SC(=O)N(CCN)C2=O)cc1 |  |
| 9.4 µM | COc1ccc(CC/C=C2\SC(=O)N(CCN)C2=O)cc1 |  |
